From ChEMBL document CHEMBL3352289, “Potent and selective MAO-B inhibitory activity: amino- versus nitro-3-arylcoumarin derivatives” (Bioorg Med Chem Lett, 2015)

Tests used:
[1] = Octanol/water partition coefficient, log P of the compound; assay type: physicochemical
[2] = molecular target: T1, Amine oxidase [flavin-containing] B (Homo sapiens, UniProt P27338); assay type: cell-based, BTI-TN-5B1-4
T1 sequence (P27338 whole entry): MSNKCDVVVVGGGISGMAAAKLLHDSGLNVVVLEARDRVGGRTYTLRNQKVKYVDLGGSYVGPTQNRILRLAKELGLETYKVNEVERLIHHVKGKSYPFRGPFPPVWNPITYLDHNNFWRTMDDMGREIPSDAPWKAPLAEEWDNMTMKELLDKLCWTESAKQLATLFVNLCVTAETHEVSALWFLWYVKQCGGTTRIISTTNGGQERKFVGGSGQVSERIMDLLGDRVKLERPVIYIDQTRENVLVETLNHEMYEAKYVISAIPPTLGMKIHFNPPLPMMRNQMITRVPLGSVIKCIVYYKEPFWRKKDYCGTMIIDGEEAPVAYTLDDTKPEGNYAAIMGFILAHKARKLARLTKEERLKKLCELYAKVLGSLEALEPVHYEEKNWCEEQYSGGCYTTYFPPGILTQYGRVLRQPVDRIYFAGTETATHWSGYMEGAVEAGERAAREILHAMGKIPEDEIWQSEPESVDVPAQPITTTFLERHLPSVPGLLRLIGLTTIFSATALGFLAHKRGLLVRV

[3] = molecular target: T2, Amine oxidase [flavin-containing] A (Homo sapiens, UniProt P21397); assay: Inhibition of human recombinant MAOA expressed in BTI-TN-5B1-4 cells using p-tyramine substrate assessed as reduction in H2O2 production at 100 uM; assay type: cell-based; conditions: bti-tn-5b1-4, 100 µM
T2 sequence (P21397 whole entry): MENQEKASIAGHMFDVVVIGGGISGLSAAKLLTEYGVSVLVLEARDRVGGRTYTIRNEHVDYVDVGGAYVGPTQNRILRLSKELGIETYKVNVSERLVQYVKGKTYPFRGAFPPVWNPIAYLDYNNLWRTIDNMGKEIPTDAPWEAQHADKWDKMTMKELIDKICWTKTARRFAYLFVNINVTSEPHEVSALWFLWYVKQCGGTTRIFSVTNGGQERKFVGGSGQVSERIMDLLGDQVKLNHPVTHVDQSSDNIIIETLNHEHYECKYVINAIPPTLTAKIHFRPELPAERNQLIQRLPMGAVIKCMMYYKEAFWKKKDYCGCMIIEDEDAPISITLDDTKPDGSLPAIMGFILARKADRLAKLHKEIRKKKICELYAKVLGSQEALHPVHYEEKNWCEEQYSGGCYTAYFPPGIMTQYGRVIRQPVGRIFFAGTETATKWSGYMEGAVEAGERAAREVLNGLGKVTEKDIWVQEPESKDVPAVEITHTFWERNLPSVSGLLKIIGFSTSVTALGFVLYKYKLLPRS

[4] = species: Homo sapiens; assay: Selectivity index, ratio of IC50 for human recombinant MAOA to IC50 for human recombinant MAOB
Summary of the method: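 Ratio of IC50 (hMAO-A) to IC50 (hMAO-B). Both come from the Amplex Red/p-tyramine H2O2 assay with recombinant insect-cell microsomal isoforms. Each IC50 is the mean of five experiments. Where an IC50 was not reached at the highest concentration tested (100), that IC50 was taken as greater than 100.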

[5] = molecular target: T2, Amine oxidase [flavin-containing] A; assay: Inhibition of human recombinant MAOA expressed in BTI-TN-5B1-4 cells using p-tyramine substrate assessed as reduction in H2O2 production; assay type: cell-based
[6] = Permeability by PAMPA method; assay type: ADME; conditions: read-out: Peff
Summary of the method: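 PAMPA-BBB assay. A PVDF filter was coated with porcine brain lipid in dodecane (20 mg/mL). Compound at 100 µg/mL in PBS pH 7.4/ethanol 70:30 was placed in the donor wells, with the same buffer in the acceptor wells. Plates were incubated 240 min at 25 °C, and acceptor concentration was read by UV-vis at five wavelengths, four wells, ≥3 runs, mean ± SD. Ten reference drugs validated each run.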

[7] = molecular target: Amine oxidase [flavin-containing] B (Homo sapiens) (UniProt P27338); assay: Reversible inhibition of human recombinant MAOB expressed in BTI-TN-5B1-4 cells assessed as AUF/t ratio at 2.5 nM by effective dilution method relative to untreated control; set-up: scale not given: the % may be the effect or the level left; conditions: BTI-TN-5B1-4, human
[8] = molecular target: T1, Amine oxidase [flavin-containing] B; assay: Inhibition of human recombinant MAOB expressed in BTI-TN-5B1-4 cells using p-tyramine substrate assessed as reduction in H2O2 production at 100 uM; assay type: cell-based; conditions: bti-tn-5b1-4, 100 µM
Summary of the method: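 Microsomal hMAO-B from BTI-TN-5B1-4 insect cells infected with recombinant baculovirus. Enzyme, dosed to oxidise 165 pmol p-tyramine/min, was preincubated with drug in 0.05 M sodium phosphate pH 7.4 (DMSO ≤1%) for 15 min at 37 °C. Reaction started with Amplex Red, 1 U/mL HRP and 1 mM p-tyramine. Resorufin fluorescence (ex 545/em 590 nm) read over 15 min at 37 °C, minus enzyme-free background, versus vehicle control.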

[9] = molecular target: T2, Amine oxidase [flavin-containing] A; assay: Reversible inhibition of human recombinant MAOA expressed in BTI-TN-5B1-4 cells assessed as AUF/t ratio at 20 nM by effective dilution method relative to untreated control; assay type: cell-based; set-up: scale not given: the % may be the effect or the level left; conditions: BTI-TN-5B1-4, human; read-out: Activity

Row | SMILES | logP [1] | IC50 ([2]; read-out: IC50) | inhibition (INH) [3] | Ratio IC50 [4] | IC50 ([5]; bti-tn-5b1-4) | Papp [6] | activity at 0.0025 µM [7] | IC50 ([5]; read-out: IC50) | IC50 ([2]; bti-tn-5b1-4) | inhibition (INH) [8] | activity at 0.02 µM [9]
1 | Cc1ccc2oc(=O)c(-c3ccc(N)cc3)cc2c1 | 3.24 | 4.1 nM | Not Active | > 25000 | Not Active | – | – | – | – | – | –
2 | Cc1ccc2oc(=O)c(-c3ccc([N+](=O)[O-])cc3)cc2c1 | 4.12 | 2.1 nM | – | 2090 | – | 10.5 ×10⁻⁶ cm/s | 80% | 4180 nM | – | – | –
3 | O=C(NCCN1CCOCC1)c1ccc(Cl)cc1 [MOCLOBEMIDE] | 1.68 | – | – | – | – | – | – | – | Not Active | Not Active | –
4 | Cc1ccc2oc(=O)c(-c3cccc(N)c3)cc2c1 | 3.21 | 2.2 nM | Not Active | > 50000 | Not Active | – | – | – | – | – | –
5 | C#CCN(C)[C@H](C)Cc1ccccc1 [SELEGILINE] | – | – | – | – | – | – | – | – | – | – | 8.51%
6 | Cc1ccc2oc(=O)c(-c3ccccc3[N+](=O)[O-])cc2c1 | 4.07 | 5520 nM | Not Active | > 18 | Not Active | – | – | – | – | – | –
7 | Cc1ccc2oc(=O)c(-c3cccc([N+](=O)[O-])c3)cc2c1 | 4.1 | 6 nM | Not Active | > 16700 | Not Active | – | – | – | – | – | –
8 | Cc1ccc2oc(=O)c(-c3ccccc3N)cc2c1 | 3.6 | 2170 nM | Not Active | > 46 | Not Active | – | – | – | – | – | –
